Active and inactive are the calls of the source.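 How the source made its calls: active means cell kill with TRAIL plus compound beats the two separate kills summed, at every dose, and climbs with dose; inactive means the rest.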
System: 184B5 cells, TRAIL potentiation, ATPlite cytotoxicity, 24 h
Experiment: normal mammary cell killing with TRAIL – 184B5 normal mammary epithelial cells, counter-screen for TRAIL sensitizer project, confirmation (AID 1745)
Conditions: stronger effect = higher value
How it was run: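 System: Normal 184B5 cells / Reagent: TRAIL at 1000 ng/mL final / Dosing: compound 1.25–5 µM final / Times: seeding 24 h prior, compound 4 h, TRAIL 24 h, 37 °C / Detection: ATP-based luminescence using ATPLite reagent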

[1] = compound alone cytotoxicity, at 5 µM
[2] = compound plus TRAIL, at 1.25 µM

SMILES | cytotoxicity with TRAIL (at 5 µM) | cytotoxicity [1] | cytotoxicity (compound alone, at 1.25 µM) | cytotoxicity (compound alone, at 2.5 µM) | cytotoxicity with TRAIL [2] | cytotoxicity with TRAIL (compound plus TRAIL, at 2.5 µM)
CSc1nc(-c2ccccc2)nc(C(Cl)Cl)n1 | 32% (inactive) | 22% | 19% | 22% | 28% | 28%
CCSc1nc(-c2ccccc2)nc(C(Cl)Cl)n1 | 25% (inactive) | 11% | 10% | 11% | 21% | 22%
CSc1nc(-c2ccc(C)cc2)nc(C(Cl)Cl)n1 | 41% (inactive) | 9% | 2% | 6% | 35% | 39%

Reference: PubChem BioAssay AID1745 (Sanford-Burnham Center for Chemical Genomics, 2009)
